Test results taken from ChEMBL document CHEMBL4477204, “Tetrahydroisoquinoline-Derived Urea and 2,5-Diketopiperazine Derivatives as Selective Antagonists of the Transient Receptor Potential Melastatin 8 (TRPM8) Channel Receptor and Antiprostate Cancer Agents” (J Med Chem, 2016).
Active and inactive are the calls of the source. The calls are words filed in the database; no cut-off is given here.

Columns and labels:
[1] = target: Transient receptor potential cation channel subfamily A member 1 (Rattus norvegicus) (UniProt Q6RI86); assay: Antagonist activity at recombinant rat TRPA1 expressed in HEK293 cells assessed as inhibition of AITC-induced intracellular calcium accumulation up to 10 uM preincubated for 5 mins followed by AITC addition by Fluo-4-AM probe-based spectrofluorimetric assay; type: cell-based
Chain of Transient receptor potential cation channel subfamily A member 1 (Rattus norvegicus) (Q6RI86 whole entry): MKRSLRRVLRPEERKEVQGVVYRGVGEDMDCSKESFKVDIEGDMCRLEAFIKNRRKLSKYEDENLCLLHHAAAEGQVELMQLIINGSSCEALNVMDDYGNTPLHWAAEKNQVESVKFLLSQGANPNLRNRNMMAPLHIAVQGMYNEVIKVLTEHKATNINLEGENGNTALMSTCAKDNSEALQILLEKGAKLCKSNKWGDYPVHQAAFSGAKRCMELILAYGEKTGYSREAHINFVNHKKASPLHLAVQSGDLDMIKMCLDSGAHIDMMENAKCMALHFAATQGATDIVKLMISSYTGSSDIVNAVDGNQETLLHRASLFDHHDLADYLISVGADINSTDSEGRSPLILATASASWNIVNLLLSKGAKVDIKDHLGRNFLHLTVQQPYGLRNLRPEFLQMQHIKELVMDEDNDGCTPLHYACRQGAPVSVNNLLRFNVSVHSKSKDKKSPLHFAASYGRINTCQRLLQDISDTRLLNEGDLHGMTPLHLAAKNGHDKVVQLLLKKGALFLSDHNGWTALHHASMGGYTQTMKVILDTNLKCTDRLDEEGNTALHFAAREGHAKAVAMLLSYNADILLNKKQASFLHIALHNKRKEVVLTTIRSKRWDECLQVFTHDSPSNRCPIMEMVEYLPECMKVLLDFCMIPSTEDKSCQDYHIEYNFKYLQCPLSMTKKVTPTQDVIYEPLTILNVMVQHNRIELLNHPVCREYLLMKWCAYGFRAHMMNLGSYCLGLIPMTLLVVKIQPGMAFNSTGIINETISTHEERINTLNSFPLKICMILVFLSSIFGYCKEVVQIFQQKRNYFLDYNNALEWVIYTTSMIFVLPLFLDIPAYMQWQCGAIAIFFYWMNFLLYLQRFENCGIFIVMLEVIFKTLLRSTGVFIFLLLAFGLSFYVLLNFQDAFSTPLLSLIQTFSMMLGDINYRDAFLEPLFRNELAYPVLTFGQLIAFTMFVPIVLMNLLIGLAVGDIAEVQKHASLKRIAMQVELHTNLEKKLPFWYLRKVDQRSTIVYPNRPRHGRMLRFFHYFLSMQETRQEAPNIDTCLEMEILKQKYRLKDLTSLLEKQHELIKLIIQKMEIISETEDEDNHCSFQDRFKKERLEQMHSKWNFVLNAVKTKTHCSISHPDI
Outline: (§1)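 HEK-293 cells stably expressing the listed TRP channel (human TRPV1; rat TRPM8, TRPA1, TRPV2, TRPV3 or TRPV4) were Fluo-4-AM loaded (4 µM, 1 h, 25 °C) and suspended in Tyrode's buffer pH 7.4. Compound was added 5 min before agonist: icilin 0.25 µM (TRPM8), capsaicin 0.1 µM (TRPV1), AITC 100 µM (TRPA1), LPC 3 µM (TRPV2), thymol 100 µM (TRPV3), 4α-PDD 1 µM (TRPV4). Agonist alone was taken as 100%. IC50 from sigmoidal fit, at least triplicate.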

LNCaP [2] = assay: Induction of apoptosis in human LNCAP cells assessed as increase in caspase3/7 activity at 10 uM after 72 hrs by caspase-glo 3/7 chemiluminescence assay relative to control; type: functional
Outline: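 LNCaP cells were cultured 72 h with 10 µM compound or vehicle, then washed with PBS. Caspase-Glo 3/7 reagent was added to 1×10^4 cells/assay, incubated 1 h at room temperature in the dark, and luminescence was read. Vehicle blank was subtracted; runs were in triplicate. Camptothecin 0.1 µg/mL plus anti-Fas 0.2 µg/mL for 24 h served as the apoptosis reference.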

[3] = target: T1, Transient receptor potential cation channel subfamily V member 2 (Rattus norvegicus) (UniProt Q9WUD2); assay: Antagonist activity at recombinant rat TRPV2 expressed in HEK293 cells assessed as inhibition of LPC-induced intracellular calcium accumulation up to 10 uM preincubated for 5 mins followed by LPC addition by Fluo-4-AM probe-based spectrofluorimetric assay; type: cell-based; outline: as §1
T1 sequence (whole entry): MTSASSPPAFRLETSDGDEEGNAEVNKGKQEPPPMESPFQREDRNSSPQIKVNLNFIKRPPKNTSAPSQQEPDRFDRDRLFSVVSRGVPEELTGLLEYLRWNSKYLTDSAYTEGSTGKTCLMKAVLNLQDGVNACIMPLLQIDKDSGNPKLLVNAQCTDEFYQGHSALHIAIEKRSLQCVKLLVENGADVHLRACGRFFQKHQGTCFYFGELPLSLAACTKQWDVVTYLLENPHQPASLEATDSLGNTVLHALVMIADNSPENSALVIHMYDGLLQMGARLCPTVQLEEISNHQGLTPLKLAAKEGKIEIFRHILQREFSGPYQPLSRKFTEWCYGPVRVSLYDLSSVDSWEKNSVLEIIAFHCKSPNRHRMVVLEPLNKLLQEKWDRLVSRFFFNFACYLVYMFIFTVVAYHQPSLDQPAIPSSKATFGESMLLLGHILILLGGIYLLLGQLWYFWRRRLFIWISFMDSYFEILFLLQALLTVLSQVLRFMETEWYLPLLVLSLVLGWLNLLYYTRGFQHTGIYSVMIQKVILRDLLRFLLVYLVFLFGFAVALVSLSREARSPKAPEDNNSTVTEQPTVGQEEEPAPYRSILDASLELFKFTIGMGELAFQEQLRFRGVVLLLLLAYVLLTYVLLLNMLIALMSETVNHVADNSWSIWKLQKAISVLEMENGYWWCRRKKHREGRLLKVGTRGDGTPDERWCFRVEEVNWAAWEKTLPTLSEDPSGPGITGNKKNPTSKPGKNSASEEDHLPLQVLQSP

[4] = target: T2, Transient receptor potential cation channel subfamily M member 8 (Rattus norvegicus, UniProt Q8R455); assay: Antagonist activity at recombinant rat TRPM8 expressed in HEK293 cells assessed as inhibition of icilin-induced intracellular calcium accumulation preincubated for 5 mins followed by icilin addition by Fluo-4-AM probe-based spectrofluorimetric assay; type: cell-based; outline: as §1
T2 sequence (Q8R455 whole entry): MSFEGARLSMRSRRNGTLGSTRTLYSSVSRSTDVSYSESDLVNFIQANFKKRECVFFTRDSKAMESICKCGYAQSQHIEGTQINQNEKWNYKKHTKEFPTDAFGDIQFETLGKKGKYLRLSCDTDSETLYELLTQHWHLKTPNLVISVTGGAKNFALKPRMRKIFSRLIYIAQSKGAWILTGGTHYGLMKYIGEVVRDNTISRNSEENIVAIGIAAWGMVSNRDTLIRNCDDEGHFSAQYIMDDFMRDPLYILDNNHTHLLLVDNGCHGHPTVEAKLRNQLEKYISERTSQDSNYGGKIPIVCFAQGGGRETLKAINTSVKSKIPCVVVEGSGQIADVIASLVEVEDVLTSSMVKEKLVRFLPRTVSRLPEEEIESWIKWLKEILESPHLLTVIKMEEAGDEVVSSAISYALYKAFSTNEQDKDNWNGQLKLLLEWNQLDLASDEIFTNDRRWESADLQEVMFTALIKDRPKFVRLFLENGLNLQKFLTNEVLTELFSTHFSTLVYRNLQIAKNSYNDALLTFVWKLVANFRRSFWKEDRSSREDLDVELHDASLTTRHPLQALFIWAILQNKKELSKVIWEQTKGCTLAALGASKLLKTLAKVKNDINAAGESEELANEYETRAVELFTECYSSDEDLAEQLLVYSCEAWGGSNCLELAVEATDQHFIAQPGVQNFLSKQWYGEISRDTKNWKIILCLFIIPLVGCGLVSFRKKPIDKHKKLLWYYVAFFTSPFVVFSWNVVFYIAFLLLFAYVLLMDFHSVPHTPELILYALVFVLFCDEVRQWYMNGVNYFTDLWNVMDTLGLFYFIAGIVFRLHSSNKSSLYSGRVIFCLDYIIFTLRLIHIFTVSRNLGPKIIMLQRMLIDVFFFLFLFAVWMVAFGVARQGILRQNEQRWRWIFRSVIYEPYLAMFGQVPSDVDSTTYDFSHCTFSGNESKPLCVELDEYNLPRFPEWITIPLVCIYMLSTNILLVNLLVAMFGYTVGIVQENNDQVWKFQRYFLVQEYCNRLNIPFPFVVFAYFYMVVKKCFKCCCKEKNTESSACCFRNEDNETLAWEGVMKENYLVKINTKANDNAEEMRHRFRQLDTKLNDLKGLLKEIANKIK

[5] = target: T2, Transient receptor potential cation channel subfamily M member 8; assay: Agonist activity at recombinant rat TRPM8 expressed in HEK293 cells assessed as increase in intracellular calcium accumulation by Fluo-4-AM probe-based spectrofluorimetric assay; type: cell-based; details: hek293
Outline: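 HEK-293 cells stably expressing rat TRPM8 were loaded with Fluo-4-AM (4 µM, 0.02% Pluronic F-127) for 1 h at 25 °C in serum-free EMEM. They were then washed and suspended in Tyrode's buffer pH 7.4 in a stirred cuvette. [Ca2+]i fluorescence (ex 488/em 516 nm) was read before and after compound addition. Wild-type HEK-293 response was subtracted. Efficacy is expressed versus 4 µM ionomycin; EC50 comes from a sigmoidal fit.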

[6] = target: Transient receptor potential cation channel subfamily A member 1 (Rattus norvegicus, UniProt Q6RI86); assay: Antagonist activity at recombinant rat TRPA1 expressed in HEK293 cells assessed as inhibition of AITC-induced intracellular calcium accumulation preincubated for 5 mins followed by AITC addition by Fluo-4-AM probe-based spectrofluorimetric assay; type: cell-based; outline: as §1
Chain of Transient receptor potential cation channel subfamily A member 1 (Q6RI86 whole entry): as the sequence (Q6RI86 whole entry) above

LNCaP [7] = assay: Cytotoxicity against human LNCAP cells assessed as inhibition of cell growth at 10 uM after 72 hrs by trypan blue assay; type: functional; details: for inhibition of growth at 10 µM: read-out: GI
Outline: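 LNCaP cells were grown in RPMI-1640 with 10% FBS and given a daily dose of compound for 72 h. Cells were then counted in a Burker chamber, with cell number also estimated from dsDNA content at 4 pg DNA/cell. Dead cells were scored with 0.4% trypan blue. Statistics used ANOVA with Bonferroni's test.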

[8] = target: Transient receptor potential cation channel subfamily V member 4 (Rattus norvegicus) (UniProt Q9ERZ8); assay: Antagonist activity at recombinant rat TRPV4 expressed in HEK293 cells assessed as inhibition of 4alphaPDD-induced intracellular calcium accumulation up to 10 uM preincubated for 5 mins followed by 4alphaPDD addition by Fluo-4-AM probe-based spectrofluorimetric assay; type: cell-based; outline: as §1
Chain of Transient receptor potential cation channel subfamily V member 4 (Rattus norvegicus) (Q9ERZ8 whole entry): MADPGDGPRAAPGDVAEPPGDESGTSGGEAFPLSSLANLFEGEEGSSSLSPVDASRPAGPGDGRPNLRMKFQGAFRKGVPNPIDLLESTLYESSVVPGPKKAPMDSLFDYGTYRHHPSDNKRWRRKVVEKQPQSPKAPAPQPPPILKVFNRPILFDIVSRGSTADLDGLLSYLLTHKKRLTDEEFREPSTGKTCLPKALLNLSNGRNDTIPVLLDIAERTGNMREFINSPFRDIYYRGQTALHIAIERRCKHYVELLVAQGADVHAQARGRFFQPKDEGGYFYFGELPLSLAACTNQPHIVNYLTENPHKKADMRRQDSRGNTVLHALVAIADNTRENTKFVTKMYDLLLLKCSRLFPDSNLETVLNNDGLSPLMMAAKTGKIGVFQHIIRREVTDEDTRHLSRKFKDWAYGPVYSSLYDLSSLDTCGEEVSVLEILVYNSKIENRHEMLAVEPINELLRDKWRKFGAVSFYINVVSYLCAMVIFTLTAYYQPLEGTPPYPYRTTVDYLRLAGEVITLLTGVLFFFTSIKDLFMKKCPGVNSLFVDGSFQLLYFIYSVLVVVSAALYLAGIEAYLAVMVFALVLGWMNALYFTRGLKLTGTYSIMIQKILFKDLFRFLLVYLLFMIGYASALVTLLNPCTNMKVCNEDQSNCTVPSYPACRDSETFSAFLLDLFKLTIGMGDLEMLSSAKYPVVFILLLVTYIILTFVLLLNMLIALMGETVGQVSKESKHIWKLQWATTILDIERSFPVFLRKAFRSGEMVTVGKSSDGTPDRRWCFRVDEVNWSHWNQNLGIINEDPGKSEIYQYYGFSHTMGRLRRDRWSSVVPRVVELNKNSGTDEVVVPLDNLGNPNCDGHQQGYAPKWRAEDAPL

SMILES | inhibition [1] | Activity (LNCaP [2]) [%] | inhibition [3] | IC50 [4] [µM] | EC50 [5] | IC50 [6] [µM] | growth inhibition (GI) (LNCaP [7]) | inhibition [8] | inhibition of growth at 10 µM (LNCaP [7]) [%]
COc1cc(/C=C2\NC(=O)[C@@H]3Cc4c(OC)c(C)c(OC)c(OC)c4[C@@H](c4ccccc4)N3C2=O)c(OC)c(C)c1OC | inactive | 200 | inactive | 0.62 | Not Active | 14.2 | Active | inactive | 
COc1cc2c(cc1OC)[C@H](c1ccccc1)N(C(=O)N1CCc3cc(OC)c(OC)cc3[C@@H]1c1ccccc1)CC2 (racemic) | inactive | 220 | inactive | 0.5 | Not Active | 10 | Active | inactive | 
COc1cc2c(cc1OC)[C@H](c1ccc(F)cc1)N(C(=O)N1CCc3cc(OC)c(OC)cc3[C@@H]1c1ccc(F)cc1)CC2 (racemic) | inactive | 198 | inactive | 0.072 | Not Active | 16.4 |  | inactive | 64.3
COc1cc2c(cc1OC)[C@H](c1ccc(Cl)cc1)N(C(=O)N1CCc3cc(OC)c(OC)cc3[C@@H]1c1ccc(Cl)cc1)CC2 (racemic) | inactive | 190 | inactive | 0.43 | Not Active | 23.9 |  | inactive | 50.4
